Screening results as filed in PubChem.
Sampled rows, rich in hits. Any-hit rate of the full collection: about 3.1%.
OX1R antag-1: OX1R (HCRTR1) antagonists, primary screen, fluorescence, CHO/OX1R cells, Fluo-8 calcium, orexin A | Orexin/Hypocretin receptor type 1 (Homo sapiens), O43613 | actives 0.43% (n = 330,000) | inhibition, % at 5 µM | Fluo-8 calcium fluorescence;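 active = inhibition above its plate's threshold, mean inhibition of all tested compounds on the plate plus 3 SD, cut at about 37% in these data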;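 note: 0% = orexin A challenge wells and 100% = SB-334867-A antagonist wells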
Target sequence (O43613 whole entry, looked up): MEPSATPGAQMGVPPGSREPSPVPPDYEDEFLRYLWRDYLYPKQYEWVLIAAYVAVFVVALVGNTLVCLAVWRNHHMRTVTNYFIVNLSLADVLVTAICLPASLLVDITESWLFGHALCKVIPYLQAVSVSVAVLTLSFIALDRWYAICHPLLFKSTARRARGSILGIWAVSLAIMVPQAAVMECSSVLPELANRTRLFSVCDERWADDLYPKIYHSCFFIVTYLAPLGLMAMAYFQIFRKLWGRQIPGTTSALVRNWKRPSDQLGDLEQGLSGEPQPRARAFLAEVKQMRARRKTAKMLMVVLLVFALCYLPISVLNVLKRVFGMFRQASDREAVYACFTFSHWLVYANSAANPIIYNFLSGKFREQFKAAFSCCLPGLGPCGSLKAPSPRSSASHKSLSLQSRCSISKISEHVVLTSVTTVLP
GPR7 antagonist: GPR7 receptor antagonists, primary screen, cell-based, fluorescence, single concentration; Neuropeptides B/W receptor type 1 (Homo sapiens), P48145; inhibition, % at 4.4 µM; GPR7-expressing cells, fluorescence antagonist assay; actives 1.1% (n = 290,000); in the data active = inhibition above about 16%, passing the limit was not always enough;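 note: cells stimulated with the agonist NPW; 0% = agonist with vehicle and 100% = vehicle without agonist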
GalR3 antag: GalR3 antagonists in HEK293 cells, primary screen, cell-based, fluorescence readout | Galanin receptor type 3 (Homo sapiens), O60755 | AID 651719, 2012 | HEK293 GalR3-CNG cAMP membrane potential fluorescence; galR3 body fused to GalR1 C-terminus | inhibition, % at 3 µM | actives 0.44% (n = 360,000);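 active = inhibition above the screen-wide average plus 3 SD, cut at about 13% in these data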;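 note: forskolin and galanin both at EC90 stimulate the cells; cAMP rise reported by CNG channel membrane potential dye signal; 0% = forskolin plus galanin with DMSO and 100% = forskolin alone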
OX1R antag-2: antagonists of human orexin 1 receptor (OX1R); actives 1.8% (n = 330,000); Orexin/Hypocretin receptor type 1 (Homo sapiens), O43613; inhibition, % at 6.6 µM; OX1R-expressing cells, FRET antagonist read-out; in the data active = inhibition mostly above about 38%, no sharp cut-off; inactive = mostly below about 40%;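 note: 0% = agonist challenge alone and 100% = reference antagonist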
CHO parental Ca: ATP-evoked calcium signal inhibitors, parental CHO, primary screen, counter-screen for OX1R antagonist project, cell-based, fluorescence, Fluo-8 calcium dye. inhibition, % at 5.6 µM. parental CHO-K1, ATP-induced calcium, Fluo-8 fluorescence. actives 0.63% (n = 330,000). AID 463079, 2010;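 active = inhibition above that plate's mean sample inhibition plus 3 SD, cut at about 26% in these data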;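 note: 0% = ATP-challenged DMSO wells and 100% = DMSO wells without ATP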
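Measured by: calcium-sensitive Fluo-8 fluorescence / Test system: CHO parental line / Controls: ATP-challenged DMSO wells low, unchallenged DMSO wells high / Measure: % inhibition / Compound: single nominal dose of 5.6 µM per compound / Replicates: single well per compound, no replicates / Reagent: ATP as calcium-mobilizing challenge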
Numbers without * were called inactive.

How did CC1CCCCC1NC(=S)Nc1ccc(SC(F)F)cc1 (stereo not given) do in these assays?
OX1R antag-1: 40.0*; GPR7 antagonist: 4.9; GalR3 antag: -4.0; OX1R antag-2: 63.0; CHO parental Ca: 32.1

How did CCN(CC)c1ccc2cc(-c3nnc(-c4ccc(Br)cc4)o3)c(=O)oc2c1 do in these assays?
GPR7 antagonist: -7.7

What do the screens show for `CC(=O)c1ccc(N2CCN(c3ccc(S(=O)(=O)NCCCN(C)C)cc3[N+](=O)[O-])CC2)cc1`?
OX1R antag-1: -2.7; GPR7 antagonist: 2.2; GalR3 antag: -8.6; OX1R antag-2: 48.3; CHO parental Ca: 18.5

How did O=C(Nc1cc(S(=O)(=O)N2CCCCC2)ccc1Oc1ccccc1)C1=COCCO1 do in these assays?
OX1R antag-1: -20.1; GPR7 antagonist: -6.4; GalR3 antag: -3.9; OX1R antag-2: 1.7; CHO parental Ca: -2.5

What do the screens show for `CCCCNC(=O)c1onc(CSc2ccc(F)c(F)c2)c1C(=O)NCCCC`?
OX1R antag-1: -45.4; GalR3 antag: 1.9; OX1R antag-2: 31.5; CHO parental Ca: -28.1

How did CCOC(=O)C1=C(C)NC2=C(C(=O)c3ccccc32)C1c1cccc2ccccc12 (stereo not given) do in these assays?
OX1R antag-1: -14.7; GPR7 antagonist: -13.7; GalR3 antag: -3.5; OX1R antag-2: 16.4; CHO parental Ca: -24.8

What do the screens show for `CC1CCCC(NCC(O)COC(c2ccc(F)cc2)c2ccc(F)cc2)C1C` (stereo not given)?
OX1R antag-1: -5.8; GPR7 antagonist: 56.5*; GalR3 antag: -12.6; OX1R antag-2: -1.7; CHO parental Ca: 7.0

How did CCC1=NN2C(=N)/C(=C/c3cc(C)n(Cc4ccccc4)c3C)C(=O)N=C2S1 do in these assays?
OX1R antag-1: 96.6*; GPR7 antagonist: -11.9; GalR3 antag: -5.9; OX1R antag-2: 18.9; CHO parental Ca: 69.9*

Results for CC(C)COc1ccc(/C(=N/O)c2ccccc2)cc1 ?
OX1R antag-1: 26.1; GPR7 antagonist: -7.4; GalR3 antag: -2.8; OX1R antag-2: 5.9; CHO parental Ca: 32.9*

How did Cn1c(=O)c2c(nc(NCc3ccc4c(c3)OCO4)n2Cc2ccc(F)cc2)n(C)c1=O do in these assays?
OX1R antag-1: -32.9; GPR7 antagonist: -7.3; GalR3 antag: 0.2; OX1R antag-2: 13.3; CHO parental Ca: 22.5*

Results for O=C(Nc1cccc(O)c1)c1noc2c1CCc1ccccc1-2 ?
OX1R antag-1: 40.3; GPR7 antagonist: 6.2; GalR3 antag: -9.9; OX1R antag-2: 36.6*; CHO parental Ca: -15.0

Results for CCCCOCCCNC(=O)C[C@@H]1C[C@@]2(C(=O)OC)CC(C)(C)CC=C2N(Cc2ccccc2)C1=O ?
GalR3 antag: -8.2

What do the screens show for `COc1ccc(NS(=O)(=O)c2cc(N/C(=N\S(=O)(=O)c3ccccc3)c3ccc(F)cc3)ccc2Cl)cc1`?
OX1R antag-1: 6.5; GPR7 antagonist: 34.4*; GalR3 antag: -3.9; OX1R antag-2: 7.3; CHO parental Ca: -5.5

How did Clc1ccccc1N=C1SCCS1 do in these assays?
OX1R antag-1: -7.6; GPR7 antagonist: -9.4; GalR3 antag: -5.0; OX1R antag-2: 13.1; CHO parental Ca: -7.5

What do the screens show for `COC(=O)c1ccc(N2C(=O)CC(N3CCN(c4ccccc4)CC3)C2=O)cc1` (stereo not given)?
OX1R antag-1: -17.3; GPR7 antagonist: 19.0*; GalR3 antag: -1.3; OX1R antag-2: 29.7; CHO parental Ca: -6.0

Results for Cn1cc([N+](=O)[O-])c(C(=O)Nc2nc(-c3ccc(Cl)cc3)cs2)n1 ?
OX1R antag-1: 40.5*; GPR7 antagonist: 8.4; GalR3 antag: -3.9; OX1R antag-2: 18.4; CHO parental Ca: 56.3*

What do the screens show for `O=c1oc2ccccc2c(Nc2ccccc2)c1CN1CCCCC1`?
OX1R antag-1: -22.5; GPR7 antagonist: -13.8; GalR3 antag: -4.5; OX1R antag-2: 8.2; CHO parental Ca: -24.2

How did CS(=O)(=O)c1ccc(NCCc2ccccn2)c([N+](=O)[O-])c1 do in these assays?
OX1R antag-1: -16.9; GPR7 antagonist: -0.5; GalR3 antag: -6.8; OX1R antag-2: 52.2*; CHO parental Ca: -6.0

What do the screens show for `CC(=O)Nc1ccc(S(=O)(=O)Nc2cccc(-n3c(C)nc4ccccc4c3=O)c2)cc1`?
OX1R antag-1: -15.2; GalR3 antag: -1.6; OX1R antag-2: 18.3; CHO parental Ca: -23.5

What do the screens show for `Cc1cccc(OCc2nnc(SCC(=O)N(C(C)C)C(C)C)n2Cc2ccco2)c1C`?
OX1R antag-1: 8.0; GPR7 antagonist: -4.3; GalR3 antag: -5.2; OX1R antag-2: 35.8*; CHO parental Ca: -36.2

Results for CCOC(=O)CSc1nc2c(sc(=S)n2-c2ccccc2OC)c(=O)n1Cc1ccco1 ?
OX1R antag-1: -21.2; GPR7 antagonist: 20.1; GalR3 antag: -6.7; OX1R antag-2: 20.6; CHO parental Ca: 2.8

Results for CCOC(=O)c1c(NC(=O)CSc2nnc(C)s2)sc2c1CCCCC2 ?
OX1R antag-1: 53.7*; GPR7 antagonist: 5.2; GalR3 antag: -6.2; OX1R antag-2: 15.1; CHO parental Ca: 52.1*

Results for CSc1ccc(-c2cc(=O)c3ccccc3o2)cc1 ?
OX1R antag-1: 38.0; GPR7 antagonist: -5.6; GalR3 antag: -5.9; OX1R antag-2: 67.6*; CHO parental Ca: -14.1

Results for CCN1CCN(S(=O)(=O)CC2(C)C3CCC2(C)C(=O)C3Br)CC1 (stereo not given) ?
OX1R antag-1: -2.6; GPR7 antagonist: -4.0; GalR3 antag: -7.5; OX1R antag-2: 12.8; CHO parental Ca: -23.5

How did Cc1cc(/C=C2\C(=N)N3C(SCc4ccccc4)=NSC3=NC2=O)c(C)n1Cc1ccccc1 do in these assays?
OX1R antag-1: -5.4; GPR7 antagonist: -6.4; GalR3 antag: -4.8; OX1R antag-2: 6.3; CHO parental Ca: -1.7

Results for CN(Cc1nccn1C)C(=O)c1cc(COc2ccc3ncccc3c2)on1 ?
OX1R antag-1: -8.6; GPR7 antagonist: -3.5; GalR3 antag: -4.1; OX1R antag-2: 15.7; CHO parental Ca: 3.4

How did O=c1c2ccccc2c(C=Nc2cccc(S(=O)(=O)NCc3ccco3)c2)c(O)n1-c1ccc(Cl)cn1 do in these assays?
OX1R antag-1: 3.6; GPR7 antagonist: -5.9; GalR3 antag: -1.7; OX1R antag-2: 65.7*; CHO parental Ca: -7.4

Results for COc1ccc(S(=O)(=O)NC(C)(C)C)cc1-c1nnc2c3ccccc3c(C)nn12 ?
OX1R antag-1: -12.6; GPR7 antagonist: -5.7; GalR3 antag: -1.2; OX1R antag-2: 22.2; CHO parental Ca: -4.6

How did O=C(COC(=O)/C=C/c1cccc(F)c1)Nc1ccc2[nH]c(=O)[nH]c2c1 do in these assays?
OX1R antag-1: -4.5; GalR3 antag: -4.7; OX1R antag-2: 15.9; CHO parental Ca: 2.7

How did O=C1c2ccccc2C(=O)N1c1ccc(Cl)cc1 do in these assays?
OX1R antag-1: -7.9; GPR7 antagonist: -9.7; OX1R antag-2: 14.2; CHO parental Ca: -11.7

What do the screens show for `O=C(COC(=O)c1ccc2ccccc2n1)Nc1ccccc1Br`?
OX1R antag-1: -7.9; GalR3 antag: -6.0; OX1R antag-2: 9.6; CHO parental Ca: -12.8

What do the screens show for `Oc1ccc(C23CCCC2C2(CCCC2)c2ccc(O)cc2O3)c(O)c1` (stereo not given)?
OX1R antag-1: 110.2*; GalR3 antag: -7.6; OX1R antag-2: 8.0; CHO parental Ca: 75.1*
